The source of these data is ChEMBL document CHEMBL4020824, “Discovery of Potent and Orally Bioavailable Dihydropyrazole GPR40 Agonists” (J Med Chem, 2018).

Molecules are shown by their SMILES. Active and inactive are the calls of the source. No cut-off for these calls is given here.

The term EC50 denotes the concentration at which the effect is half-maximal. A word on the half-life: it is how long it takes for the measured level to halve. The term Cmax denotes the peak of the concentration-time curve. A word on the Tmax: it is the time from dosing to the highest level. One may read the bioavailability as dose-corrected exposure relative to a reference, in per cent.

Data set [1] addresses T1, Free fatty acid receptor 1 (Homo sapiens, UniProt O14842). Briefly: Agonist activity at human GPR40 expressed in CHOA12 cells assessed as induction of Ca2+ mobilization by FLIPR assay. It is filed as functional, cell-based. In general terms: Calcium assays in cells follow changes in intracellular calcium, usually with a dye or a luminescent sensor.
In data set [2] the test system is Liver. Briefly: Drug level in human liver microsomes treated with 2-((4S,5S)-1-(4-(((3R,4R)-1-(5-Ethoxy-2-fluorophenyl)-3-methylpiperidin-4-yl)oxy)phenyl)-4-methyl-3-(trifluoromethyl)-4,5-dihydro-1H-pyrazol-5-yl)acetic acid at 1 to 3 uM incubated for 20 mins in presence of NADPH measured after 90 mins by LC/MS/MS analysis. It is filed as ADME, microsome. In short, it runs like this:
(§1)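 Human or rat liver microsomal incubations. The read-outs were % parent remaining, % D-ring dealkylation metabolites, % GSH adducts, and half-life (min). The metabolites followed were CYP450-mediated oxidative de-alkylation products (phenols) and GSH conjugates.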
In general terms: Liver microsomes are a subcellular fraction often used to study metabolism.

Data set [3] relates to Liver. Briefly: Drug level in rat liver microsomes treated with 2-((4S,5S)-1-(4-(((3R,4R)-1-(5-Ethoxy-2-fluorophenyl)-3-methylpiperidin-4-yl)oxy)phenyl)-4-methyl-3-(trifluoromethyl)-4,5-dihydro-1H-pyrazol-5-yl)acetic acid at 1 to 3 uM incubated for 20 mins in presence of NADPH measured after 90 mins by LC/MS/MS analysis. It is filed as ADME, microsome. In short, it runs like this:
as §1

In data set [4] the target is T1, Free fatty acid receptor 1. Briefly: Agonist activity at human GPR40 expressed in CHOA12 cells assessed as induction of Ca2+ mobilization at 8.3 uM by FLIPR assay relative to compound 2. It is filed as functional, cell-based.
Data set [5] is described as follows: Stability in human liver microsomes assessed as parent compound remaining at 1 to 3 uM incubated for 20 mins in presence NADPH measured up to 90 mins by LC/MS/MS analysis. It is filed as ADME, microsome. The settings on record: liver microsomes, read-out: Stability. In short, it runs like this:
as §1

The nature of data set [6]: Half life in human liver microsomes at 1 to 3 uM incubated for 20 mins in presence NADPH measured up to 90 mins by LC/MS/MS analysis. It is filed as ADME, microsome. Particulars: liver microsomes.
Data set [7] is described as follows: Stability in rat liver microsomes assessed as parent compound remaining at 1 to 3 uM incubated for 20 mins in presence NADPH measured up to 90 mins by LC/MS/MS analysis. It is filed as ADME, microsome. Particulars: liver microsomes, read-out: Stability. In short, it runs like this:
as §1

Data set [8] in a line: Half life in rat liver microsomes at 1 to 3 uM incubated for 20 mins in presence NADPH measured up to 90 mins by LC/MS/MS analysis. It is filed as ADME, microsome. The settings on record: liver microsomes.
Data set [9] is described as follows: Half life in CD1 mouse at 1 mg/kg, iv administered as bolus dose or 1 mg/kg, po administered as single dose measured up to 24 hrs post dose by LC-MS/MS analysis. It is filed as ADME, organism-based. Particulars: in vivo.
Data set [10] can be described thus: Clearance in CD1 mouse at 1 mg/kg, iv administered as bolus dose or 1 mg/kg, po administered as single dose measured up to 24 hrs post dose by LC-MS/MS analysis. It is filed as ADME, organism-based. Particulars: in vivo.
The nature of data set [11]: Volume of distribution at steady state in CD1 mouse at 1 mg/kg, iv via bolus dose or 1 mg/kg, po administered as single dose measured up to 24 hrs post dose by LC-MS/MS analysis. It is filed as ADME, organism-based. The settings on record: in vivo, read-out: Vdss.
Data set [12] is described as follows: Cmax in Sprague-Dawley rat at 3 mg/kg, po administered as single dose measured up to 24 hrs post dose by LC-MS/MS analysis. It is filed as ADME, organism-based. Further details: dose 3 mg/kg, route oral. The settings on record: in vivo.
Data set [13] in a line: Tmax in Sprague-Dawley rat at 3 mg/kg, po administered as single dose measured up to 24 hrs post dose by LC-MS/MS analysis. It is filed as ADME, organism-based. Particulars: in vivo.
The nature of data set [14]: Half life in Sprague-Dawley rat at 1 mg/kg, iv administered as single dose measured up to 24 hrs post dose by LC-MS/MS analysis. It is filed as ADME, organism-based. The settings on record: in vivo.
The nature of data set [15]: Clearance in Sprague-Dawley rat at 1 mg/kg, iv administered as single dose measured up to 24 hrs post dose by LC-MS/MS analysis. It is filed as ADME, organism-based. The settings on record: in vivo.
Data set [16] is described as follows: Volume of distribution at steady state in Sprague-Dawley rat at 1 mg/kg, iv administered as single dose measured up to 24 hrs post dose by LC-MS/MS analysis. It is filed as ADME, organism-based. The settings on record: in vivo, read-out: Vdss.
The nature of data set [17]: Oral bioavailability in Sprague-Dawley rat at 3 mg/kg administered via gavage as single dose measured up to 24 hrs post dose by LC-MS/MS analysis. It is filed as ADME, organism-based. The settings on record: in vivo.
A short description of data set [18]: Half life in Beagle dog at 0.5 mg/kg, iv administered as single dose measured up to 24 hrs post dose by LC-MS/MS analysis. It is filed as ADME, organism-based, Canis lupus familiaris. The settings on record: in vivo.
Data set [19] is described as follows: Clearance in Beagle dog at 0.5 mg/kg, iv administered as single dose measured up to 24 hrs post dose by LC-MS/MS analysis. It is filed as ADME, organism-based, Canis lupus familiaris. Particulars: in vivo.
Data set [20] is described as follows: Volume of distribution at steady state in Beagle dog at 0.5 mg/kg, iv administered as single dose measured up to 24 hrs post dose by LC-MS/MS analysis. It is filed as ADME, organism-based, Canis lupus familiaris. The settings on record: in vivo, read-out: Vdss.
The nature of data set [21]: Half life in cynomolgus monkey at 0.5 mg/kg, iv administered as single dose measured up to 24 hrs post dose by LC-MS/MS analysis. It is filed as ADME, organism-based, Macaca fascicularis. Particulars: in vivo.
Data set [22] can be described thus: Clearance in cynomolgus monkey at 0.5 mg/kg, iv administered as single dose measured up to 24 hrs post dose by LC-MS/MS analysis. It is filed as ADME, organism-based, Macaca fascicularis. Particulars: in vivo.
Data set [23] in a line: Volume of distribution at steady state in cynomolgus monkey at 0.5 mg/kg, iv administered as single dose measured up to 24 hrs post dose by LC-MS/MS analysis. It is filed as ADME, organism-based, Macaca fascicularis. The settings on record: in vivo, read-out: Vdss.
In data set [24] the test system is Mus musculus. The data set can be described thus: Antidiabetic activity in C57BL/6J mouse assessed as glucose lowering effect at 1 mg/kg, po administered 1 hr prior to glucose challenge measured after 120 mins by IPGTT. It is filed as functional, organism-based.

T1 sequence (O14842 whole entry): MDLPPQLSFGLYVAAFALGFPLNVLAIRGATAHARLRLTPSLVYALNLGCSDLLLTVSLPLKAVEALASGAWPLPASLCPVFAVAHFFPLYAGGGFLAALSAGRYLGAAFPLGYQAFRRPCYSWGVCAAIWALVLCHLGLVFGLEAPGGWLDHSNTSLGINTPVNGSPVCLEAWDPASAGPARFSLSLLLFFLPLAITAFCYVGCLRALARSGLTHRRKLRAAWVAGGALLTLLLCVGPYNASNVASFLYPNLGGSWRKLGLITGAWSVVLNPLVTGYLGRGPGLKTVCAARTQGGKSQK

As for `COc1cc(N2CC[C@@H](Oc3ccc(N4N=C(C(F)(F)F)[C@@H](C)[C@@H]4CC(=O)O)cc3)[C@H](F)C2)c(Cl)cn1`, in data set [1], the EC50 was 180 nM.
Same read-out and setting: the result for `CCc1ccc(F)c(N2CCC(Oc3ccc(N4N=C(C(F)(F)F)[C@@H](C)[C@@H]4CC(=O)O)cc3)CC2)c1` reads 450 to 720 nM; that for `COc1ccc(C#N)c(N2CCC(Oc3ccc(N4N=C(C(F)(F)F)[C@@H](C)[C@@H]4CC(=O)O)cc3)CC2)c1`, 680 nM.
On to `C[C@@H]1CN(c2cc(O)ccc2F)CC[C@H]1Oc1ccc(N2N=C(C(F)(F)F)[C@@H](C)[C@@H]2CC(=O)O)cc1`, for which the Drug uptake result in [2] and in data set [3] was “Metabolite_Detected” in each case.
Consider `COc1ccc(F)c(N2CCC(Oc3ccc(N4C[C@H](C(F)(F)F)C[C@@H]4CC(=O)O)cc3)C2)c1` (some centres not stated), for which the EC50 in data set [1] fell in the range of 2830 to 5360 nM. For the same compound, the result in data set [4] was Active.
For the compound `COc1ccc(F)c(N2CC[C@H](COc3ccc(N4C[C@H](C(F)(F)F)C[C@@H]4CC(=O)O)cc3)C2)c1`, the result in data set [4] was Active.
Take `C[C@@H]1C(C(F)(F)F)=NN(c2ccc(OC3CCN(c4cc(Cl)ccc4Cl)CC3)cc2)[C@H]1CC(=O)O`: in [1], the 50% effective concentration (EC50) was 250 nM.
The same measure, in the same setting: under `C[C@@H]1C(C(F)(F)F)=NN(c2ccc(OC3CCN(c4cccc(F)n4)CC3)cc2)[C@H]1CC(=O)O` stands 390 to 860 nM.
Consider `CCOc1ccc(F)c(N2CC[C@@H](Oc3ccc(N4N=C(C(F)(F)F)[C@@H](C)[C@@H]4CC(=O)O)cc3)[C@H](F)C2)c1`, for which the EC50 in data set [1] was 150 nM. The remaining at 20 min, up to 3 µM in data set [5] amounted to 93%; in data set [7] it was 79%. In addition, the half-life is 1.58 h in data set [6]; 0.617 h in [8]; 3.3 h in data set [9]; 3.4 h in data set [14]; 7.3 h in data set [18]; 9.4 h in data set [21]. The clearance is 1.6 mL/min/kg in [10], 5 mL/min/kg in data set [15], 2.6 mL/min/kg in data set [19] and 4 mL/min/kg in data set [22]. Besides, the Vd in data set [11] amounted to 0.7 L/kg; in [16], 0.8 L/kg; in data set [20], 0.6 L/kg; in data set [23] it was 2.2 L/kg. The highest concentration (Cmax) in data set [12] turned out to be 3.2 µM. In addition, the Tmax in [13] was 1.7 h. The compound further yielded a bioavailability in data set [17] of 89%.
Turning to `COc1ccc(F)c(-c2ccc(Cc3ccc(N4C[C@H](C(F)(F)F)C[C@@H]4CC(=O)O)cc3)c(C)c2)c1`, the result in data set [24] was Active.
Turning to `COc1ccc(F)c(N2CC[C@@H](COc3ccc(N4C[C@H](C(F)(F)F)C[C@@H]4CC(=O)O)cc3)C2)c1`, in data set [4], the outcome was Active.
